Legend:
[1] = target: Neuraminidase (Influenza A virus (A/Memphis/1/1971(H3N2)), UniProt P03471); assay: Inhibition of human influenza A/Memphis/1/71(H3N2) sialidase by fluorescence spectrophotometry
How it was run: (§1)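 Influenza A virus suspension in saline (HAU = 26) as sialidase source; mixed with glycodendrimer and 4-MU-Neu5Ac (0.4 mM final) in 20 mM acetate buffer pH 5.2; 37 °C, 30 min; stopped with 100 mM carbonate buffer pH 10.7; released 4-MU fluorescence ex 355/em 460 nm. IC50 read graphically from % inhibition vs concentration, in mM per monomeric sugar unit.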

[2] = target: Neuraminidase (Influenza A virus, UniProt B4URF0); assay: Inhibition of human Influenza A virus A/PR/8/34(H1N1) sialidase by fluorescence spectrophotometry; design: species or system Influenza A virus (A/Puerto Rico/8/1934(H1N1)); how it was run: as §1
Chain of Neuraminidase (B4URF0 whole entry): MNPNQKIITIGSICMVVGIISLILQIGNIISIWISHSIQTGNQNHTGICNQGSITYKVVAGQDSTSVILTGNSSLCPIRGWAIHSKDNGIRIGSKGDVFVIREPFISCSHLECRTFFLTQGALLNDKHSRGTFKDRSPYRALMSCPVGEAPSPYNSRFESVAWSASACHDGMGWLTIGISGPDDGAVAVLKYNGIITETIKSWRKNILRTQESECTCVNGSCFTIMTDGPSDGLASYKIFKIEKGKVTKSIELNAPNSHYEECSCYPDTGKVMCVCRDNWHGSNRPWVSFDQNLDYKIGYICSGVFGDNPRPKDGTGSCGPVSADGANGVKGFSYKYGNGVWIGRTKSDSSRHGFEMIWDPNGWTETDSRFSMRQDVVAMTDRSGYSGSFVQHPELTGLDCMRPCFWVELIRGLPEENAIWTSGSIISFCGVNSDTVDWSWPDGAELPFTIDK

Chain of Neuraminidase (Influenza A virus (A/Memphis/1/1971(H3N2)), UniProt P03471) (P03471 whole entry): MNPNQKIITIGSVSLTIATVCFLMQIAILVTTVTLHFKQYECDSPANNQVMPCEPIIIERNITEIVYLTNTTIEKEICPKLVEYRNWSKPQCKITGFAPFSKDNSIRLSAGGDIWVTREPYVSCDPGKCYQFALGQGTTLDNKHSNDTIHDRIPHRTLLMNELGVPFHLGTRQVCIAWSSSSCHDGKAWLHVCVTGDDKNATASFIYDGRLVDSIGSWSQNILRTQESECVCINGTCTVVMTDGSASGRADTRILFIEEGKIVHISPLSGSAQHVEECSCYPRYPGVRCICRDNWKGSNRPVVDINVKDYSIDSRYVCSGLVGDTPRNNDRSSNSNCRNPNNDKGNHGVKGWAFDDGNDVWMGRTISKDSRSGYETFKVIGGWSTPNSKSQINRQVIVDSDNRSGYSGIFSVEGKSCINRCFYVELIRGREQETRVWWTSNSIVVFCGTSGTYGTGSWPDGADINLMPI

SMILES	IC50 [1]	IC50 [2]
CC(=O)N[C@H]1[C@H]([C@H](O)[C@H](O)CO)O[C@@](SCCCCCSCCCCCC(=O)NCCC[Si](CCCNC(=O)CCCCCSCCCCCS[C@]2(C(=O)O)C[C@H](O)[C@@H](NC(C)=O)[C@H]([C@H](O)[C@H](O)CO)O2)(CCCNC(=O)CCCCCSCCCCCS[C@]2(C(=O)O)C[C@H](O)[C@@H](NC(C)=O)[C@H]([C@H](O)[C@H](O)CO)O2)CCCNC(=O)CCCCCSCCCCCS[C@]2(C(=O)O)C[C@H](O)[C@@H](NC(C)=O)[C@H]([C@H](O)[C@H](O)CO)O2)(C(=O)O)C[C@@H]1O	8.8 mM	4.8 mM
CC(=O)N[C@H]1[C@H]([C@H](O)[C@H](O)CO)O[C@@](SCCCCCSCCCCCC(=O)NCCC[Si](CCCNC(=O)CCCCCSCCCCCS[C@]2(C(=O)O)C[C@H](O)[C@@H](NC(C)=O)[C@H]([C@H](O)[C@H](O)CO)O2)(CCCNC(=O)CCCCCSCCCCCS[C@]2(C(=O)O)C[C@H](O)[C@@H](NC(C)=O)[C@H]([C@H](O)[C@H](O)CO)O2)c2ccccc2)(C(=O)O)C[C@@H]1O	7.1 mM	2.7 mM
CC(=O)N[C@H]1[C@H]([C@H](O)[C@H](O)CO)O[C@@](SCCCCCSCCCCCC(=O)NCCC[Si](CCCNC(=O)CCCCCSCCCCCS[C@]2(C(=O)O)C[C@H](O)[C@@H](NC(C)=O)[C@H]([C@H](O)[C@H](O)CO)O2)(CCCNC(=O)CCCCCSCCCCCS[C@]2(C(=O)O)C[C@H](O)[C@@H](NC(C)=O)[C@H]([C@H](O)[C@H](O)CO)O2)CCC[Si](CCC[Si](CCCNC(=O)CCCCCSCCCCCS[C@]2(C(=O)O)C[C@H](O)[C@@H](NC(C)=O)[C@H]([C@H](O)[C@H](O)CO)O2)(CCCNC(=O)CCCCCSCCCCCS[C@]2(C(=O)O)C[C@H](O)[C@@H](NC(C)=O)[C@H]([C@H](O)[C@H](O)CO)O2)CCCNC(=O)CCCCCSCCCCCS[C@]2(C(=O)O)C[C@H](O)[C@@H](NC(C)=O)[C@H]([C@H](O)[C@H](O)CO)O2)(CCC[Si](CCCNC(=O)CCCCCSCCCCCS[C@]2(C(=O)O)C[C@H](O)[C@@H](NC(C)=O)[C@H]([C@H](O)[C@H](O)CO)O2)(CCCNC(=O)CCCCCSCCCCCS[C@]2(C(=O)O)C[C@H](O)[C@@H](NC(C)=O)[C@H]([C@H](O)[C@H](O)CO)O2)CCCNC(=O)CCCCCSCCCCCS[C@]2(C(=O)O)C[C@H](O)[C@@H](NC(C)=O)[C@H]([C@H](O)[C@H](O)CO)O2)CCC[Si](CCCNC(=O)CCCCCSCCCCCS[C@]2(C(=O)O)C[C@H](O)[C@@H](NC(C)=O)[C@H]([C@H](O)[C@H](O)CO)O2)(CCCNC(=O)CCCCCSCCCCCS[C@]2(C(=O)O)C[C@H](O)[C@@H](NC(C)=O)[C@H]([C@H](O)[C@H](O)CO)O2)CCCNC(=O)CCCCCSCCCCCS[C@]2(C(=O)O)C[C@H](O)[C@@H](NC(C)=O)[C@H]([C@H](O)[C@H](O)CO)O2)(C(=O)O)C[C@@H]1O		7.2 mM
CC(=O)N[C@H]1[C@H]([C@H](O)[C@H](O)CO)O[C@@](SCCCCCSCCCOCCC[Si](CCCOCCCSCCCCCS[C@]2(C(=O)O)C[C@H](O)[C@@H](NC(C)=O)[C@H]([C@H](O)[C@H](O)CO)O2)(CCCOCCCSCCCCCS[C@]2(C(=O)O)C[C@H](O)[C@@H](NC(C)=O)[C@H]([C@H](O)[C@H](O)CO)O2)c2ccccc2)(C(=O)O)C[C@@H]1O	5 mM	5 mM
CC(=O)N[C@H]1[C@H]([C@H](O)[C@H](O)CO)O[C@@](SCCCCCSCCC[Si](CCCSCCCCCS[C@]2(C(=O)O)C[C@H](O)[C@@H](NC(C)=O)[C@H]([C@H](O)[C@H](O)CO)O2)(CCCSCCCCCS[C@]2(C(=O)O)C[C@H](O)[C@@H](NC(C)=O)[C@H]([C@H](O)[C@H](O)CO)O2)CCC[Si](CCC[Si](CCCSCCCCCS[C@]2(C(=O)O)C[C@H](O)[C@@H](NC(C)=O)[C@H]([C@H](O)[C@H](O)CO)O2)(CCCSCCCCCS[C@]2(C(=O)O)C[C@H](O)[C@@H](NC(C)=O)[C@H]([C@H](O)[C@H](O)CO)O2)CCCSCCCCCS[C@]2(C(=O)O)C[C@H](O)[C@@H](NC(C)=O)[C@H]([C@H](O)[C@H](O)CO)O2)(CCC[Si](CCCSCCCCCS[C@]2(C(=O)O)C[C@H](O)[C@@H](NC(C)=O)[C@H]([C@H](O)[C@H](O)CO)O2)(CCCSCCCCCS[C@]2(C(=O)O)C[C@H](O)[C@@H](NC(C)=O)[C@H]([C@H](O)[C@H](O)CO)O2)CCCSCCCCCS[C@]2(C(=O)O)C[C@H](O)[C@@H](NC(C)=O)[C@H]([C@H](O)[C@H](O)CO)O2)CCC[Si](CCCSCCCCCS[C@]2(C(=O)O)C[C@H](O)[C@@H](NC(C)=O)[C@H]([C@H](O)[C@H](O)CO)O2)(CCCSCCCCCS[C@]2(C(=O)O)C[C@H](O)[C@@H](NC(C)=O)[C@H]([C@H](O)[C@H](O)CO)O2)CCCSCCCCCS[C@]2(C(=O)O)C[C@H](O)[C@@H](NC(C)=O)[C@H]([C@H](O)[C@H](O)CO)O2)(C(=O)O)C[C@@H]1O	7 mM	5 mM
CC(=O)N[C@H]1[C@H]([C@H](O)[C@H](O)CO)O[C@@](SCCCCCSCCCCCC(=O)NCCC[Si](CCCNC(=O)CCCCCSCCCCCS[C@]2(C(=O)O)C[C@H](O)[C@@H](NC(C)=O)[C@H]([C@H](O)[C@H](O)CO)O2)(CCCNC(=O)CCCCCSCCCCCS[C@]2(C(=O)O)C[C@H](O)[C@@H](NC(C)=O)[C@H]([C@H](O)[C@H](O)CO)O2)CCC[Si](C)(C)CCC[Si](CCCNC(=O)CCCCCSCCCCCS[C@]2(C(=O)O)C[C@H](O)[C@@H](NC(C)=O)[C@H]([C@H](O)[C@H](O)CO)O2)(CCCNC(=O)CCCCCSCCCCCS[C@]2(C(=O)O)C[C@H](O)[C@@H](NC(C)=O)[C@H]([C@H](O)[C@H](O)CO)O2)CCCNC(=O)CCCCCSCCCCCS[C@]2(C(=O)O)C[C@H](O)[C@@H](NC(C)=O)[C@H]([C@H](O)[C@H](O)CO)O2)(C(=O)O)C[C@@H]1O	8.1 mM	2.8 mM
CC(=O)N[C@H]1[C@H]([C@H](O)[C@H](O)CO)O[C@@](SCCCCCSCCCOCCC[Si](CCCOCCCSCCCCCS[C@]2(C(=O)O)C[C@H](O)[C@@H](NC(C)=O)[C@H]([C@H](O)[C@H](O)CO)O2)(CCCOCCCSCCCCCS[C@]2(C(=O)O)C[C@H](O)[C@@H](NC(C)=O)[C@H]([C@H](O)[C@H](O)CO)O2)CCC[Si](C)(C)CCC[Si](CCCOCCCSCCCCCS[C@]2(C(=O)O)C[C@H](O)[C@@H](NC(C)=O)[C@H]([C@H](O)[C@H](O)CO)O2)(CCCOCCCSCCCCCS[C@]2(C(=O)O)C[C@H](O)[C@@H](NC(C)=O)[C@H]([C@H](O)[C@H](O)CO)O2)CCCOCCCSCCCCCS[C@]2(C(=O)O)C[C@H](O)[C@@H](NC(C)=O)[C@H]([C@H](O)[C@H](O)CO)O2)(C(=O)O)C[C@@H]1O	1.25 mM	5 mM
CC(=O)N[C@H]1[C@H]([C@H](O)[C@H](O)CO)O[C@@](SCCCCCSCCCOCCC[Si](CCCOCCCSCCCCCS[C@]2(C(=O)O)C[C@H](O)[C@@H](NC(C)=O)[C@H]([C@H](O)[C@H](O)CO)O2)(CCCOCCCSCCCCCS[C@]2(C(=O)O)C[C@H](O)[C@@H](NC(C)=O)[C@H]([C@H](O)[C@H](O)CO)O2)CCCOCCCSCCCCCS[C@]2(C(=O)O)C[C@H](O)[C@@H](NC(C)=O)[C@H]([C@H](O)[C@H](O)CO)O2)(C(=O)O)C[C@@H]1O	5 mM	5 mM
CC(=O)N[C@H]1[C@H]([C@H](O)[C@H](O)CO)O[C@@](SCCCCCSCCCOCCC[Si](CCCOCCCSCCCCCS[C@]2(C(=O)O)C[C@H](O)[C@@H](NC(C)=O)[C@H]([C@H](O)[C@H](O)CO)O2)(CCCOCCCSCCCCCS[C@]2(C(=O)O)C[C@H](O)[C@@H](NC(C)=O)[C@H]([C@H](O)[C@H](O)CO)O2)CCC[Si](CCC[Si](CCCOCCCSCCCCCS[C@]2(C(=O)O)C[C@H](O)[C@@H](NC(C)=O)[C@H]([C@H](O)[C@H](O)CO)O2)(CCCOCCCSCCCCCS[C@]2(C(=O)O)C[C@H](O)[C@@H](NC(C)=O)[C@H]([C@H](O)[C@H](O)CO)O2)CCCOCCCSCCCCCS[C@]2(C(=O)O)C[C@H](O)[C@@H](NC(C)=O)[C@H]([C@H](O)[C@H](O)CO)O2)(CCC[Si](CCCOCCCSCCCCCS[C@]2(C(=O)O)C[C@H](O)[C@@H](NC(C)=O)[C@H]([C@H](O)[C@H](O)CO)O2)(CCCOCCCSCCCCCS[C@]2(C(=O)O)C[C@H](O)[C@@H](NC(C)=O)[C@H]([C@H](O)[C@H](O)CO)O2)CCCOCCCSCCCCCS[C@]2(C(=O)O)C[C@H](O)[C@@H](NC(C)=O)[C@H]([C@H](O)[C@H](O)CO)O2)CCC[Si](CCCOCCCSCCCCCS[C@]2(C(=O)O)C[C@H](O)[C@@H](NC(C)=O)[C@H]([C@H](O)[C@H](O)CO)O2)(CCCOCCCSCCCCCS[C@]2(C(=O)O)C[C@H](O)[C@@H](NC(C)=O)[C@H]([C@H](O)[C@H](O)CO)O2)CCCOCCSCCCCCS[C@]2(C(=O)O)C[C@H](O)[C@@H](NC(C)=O)[C@H]([C@H](O)[C@H](O)CO)O2)(C(=O)O)C[C@@H]1O	6.5 mM	6.4 mM

From ChEMBL document CHEMBL1152425, “Systematic syntheses of influenza neuraminidase inhibitors: a series of carbosilane dendrimers uniformly functionalized with thioglycoside-type sialic acid moieties” (Bioorg Med Chem, 2009)
